These results are taken from PMC5987874 (The Journal of General Physiology, 2018).

The target of experiment [1] is T1, human Hv1 H140A-H193A (Homo sapiens, UniProt Q96D96, H140A/H193A).
T1 sequence (Q96D96 1-273 H140A/H193A): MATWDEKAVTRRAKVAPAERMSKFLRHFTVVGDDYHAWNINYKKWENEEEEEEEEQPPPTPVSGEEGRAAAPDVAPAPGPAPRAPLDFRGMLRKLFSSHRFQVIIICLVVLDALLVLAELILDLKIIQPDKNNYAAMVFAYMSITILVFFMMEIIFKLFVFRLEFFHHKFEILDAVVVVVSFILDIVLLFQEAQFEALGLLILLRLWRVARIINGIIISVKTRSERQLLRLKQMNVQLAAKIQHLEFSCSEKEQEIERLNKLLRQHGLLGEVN
To be noted: double mutant; ref Ramsey et al., 2006; cited from earlier work.

Experiment [2] deals with T2, human Hv1 WT (Homo sapiens, UniProt Q96D96).
T2 sequence (Q96D96 1-273): T1 sequence (Q96D96 1-273 H140A/H193A) with A140H, A193H
Kind of experiment: Whole-cell voltage clamp, Zn^2+ modulation of GAQ gating. The class given is cell-based. In a few lines:
(§1)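 Whole-cell patch clamp at ~21°C. Pipette and bath (mM): ~80 TMA-MeSO3, 100 Bis-Tris, 8 HCl, pH 6.5, 310–320 mOsm. ZnCl2 was diluted into bath solution and applied by gravity superfusion, at least 2 min per change. Test step voltage was set per construct from its V0.5. G_STEP = end-of-step current/(V−V_REV). Effect = 1 − G_Zn/G_control, fitted to the Hill equation. IC50 and nH are means ± SEM from separate cells. ΔpIC50 was tested by unpaired t test, P<0.05.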

Experiment [3] deals with T3, human Hv1 E119A-H193A (Homo sapiens, UniProt Q96D96, E119A/H193A).
T3 sequence (Q96D96 1-273 E119A/H193A): T1 sequence (Q96D96 1-273 H140A/H193A) with E119A, A140H
Described as above. The class given is cell-based. In a few lines: as §1

In experiment [4] the target is T4, human Hv1 D130H-H193A (Homo sapiens, UniProt Q96D96, D130H/H193A).
T4 sequence (Q96D96 1-273 D130H/H193A): T1 sequence (Q96D96 1-273 H140A/H193A) with D130H, A140H
The description is as above. The class given is cell-based. A digest of the protocol:
as §1

Where [5] appears, read: VSTEP 100 mV, calculated as log (IC50).

Residue numbers refer to the chain shown, from its start.

By pIC50 is commonly meant the negative decadic logarithm of the IC50, by convention in mol/L. As usually defined, the IC50 is the concentration that inhibits the measured activity by half. For the molecule `[Cl-].[Cl-].[Zn+2]` [Zn^2+, ZnCl2], the “Zn^2+ sensitivity” value in experiment [1] is listed as “essentially insensitive to submillimolar”. For the same molecule, the “nH, fit of the mean data to a Hill function” value is reported as 0.8 in experiment [2] (Fig. 2C), 0.8 in experiment [3] (Fig. 4A) and 0.6 in experiment [4] (Fig. 4C). Further, the Hill value in experiment [2] (VSTEP 100 mV) came out at 0.81; in experiment [3] (VSTEP 100 mV), 0.78; in experiment [4] (VSTEP 120 mV), 0.91. In addition, the negative logarithm of the IC50 (pIC50) in experiment [2] (setting [5]) is 5.44; in experiment [3] (setting [5]), −3.56; in experiment [4] (VSTEP 120 mV, calculated as log (IC50)), 5.51. In addition, the “Mean ΔpIC50 = (pIC50_1 - pIC50_2)” value in experiment [3] (E119A-H193A vs E119A) is given as −1.60; in experiment [3] (E119A-H193A vs H193A) it was −0.5; in experiment [4] (D130H-H193A vs D130H) it was −0.16; in experiment [4] (D130H-H193A vs H193A), 1.44. In addition, the IC50 amounted to 274 µM in experiment [3] (read-out: IC50, fit of the mean data to a Hill function, Fig. 4A) and 5.6 µM in experiment [4] (read-out: IC50, fit of the mean data to a Hill function, Fig. 4C).
